Structures are written as SMILES. Where only a bound is given, the exact number is not on record here.

The values that follow come from ChEMBL document CHEMBL4014332, “Multitargeted Imidazoles: Potential Therapeutic Leads for Alzheimer's and Other Neurodegenerative Diseases” (J Med Chem, 2017).

The nature of series [1]: Change in total alpha-tubulin levels in human QBI293 cells at 1 uM after 4 hrs by ELISA relative to control. The note with it: qbi293, 4 h.
A short description of series [2]: Plasma concentration in mouse at 5 mg/kg, ip administered as single dose after 1 hr by LC-MS/MS method. Format: ADME, organism-based. In short, it runs like this:
(§1)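 Groups of three CD-1 or B6SJL mice, 2–5 months old, sexes not mixed, received a single 5 mg/kg i.p. dose in DMSO. Compound was quantified in plasma and brain homogenate at a single time point, and the brain/plasma ratio was derived from these. Values are mean ± SD.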

In a further series the target is T1, Cyclooxygenase (Rattus norvegicus, UniProt P35355+Q63921).
T1 sequence (P35355 whole entry): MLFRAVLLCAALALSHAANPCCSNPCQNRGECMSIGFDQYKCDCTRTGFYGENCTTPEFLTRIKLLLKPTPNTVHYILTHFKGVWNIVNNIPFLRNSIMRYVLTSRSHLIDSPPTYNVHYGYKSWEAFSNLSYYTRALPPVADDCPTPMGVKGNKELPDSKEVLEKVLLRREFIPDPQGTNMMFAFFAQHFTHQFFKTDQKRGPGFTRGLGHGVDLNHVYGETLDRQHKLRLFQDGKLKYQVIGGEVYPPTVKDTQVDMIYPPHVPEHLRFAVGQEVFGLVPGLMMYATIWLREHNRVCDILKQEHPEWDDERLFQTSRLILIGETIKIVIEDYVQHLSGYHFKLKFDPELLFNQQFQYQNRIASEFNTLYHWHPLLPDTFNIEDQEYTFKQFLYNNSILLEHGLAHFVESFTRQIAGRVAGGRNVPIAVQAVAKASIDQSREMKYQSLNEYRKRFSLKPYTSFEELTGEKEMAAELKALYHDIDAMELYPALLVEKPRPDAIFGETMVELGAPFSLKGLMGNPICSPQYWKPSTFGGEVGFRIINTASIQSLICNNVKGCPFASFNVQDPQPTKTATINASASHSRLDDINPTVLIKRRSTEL
T1 sequence (Q63921 whole entry): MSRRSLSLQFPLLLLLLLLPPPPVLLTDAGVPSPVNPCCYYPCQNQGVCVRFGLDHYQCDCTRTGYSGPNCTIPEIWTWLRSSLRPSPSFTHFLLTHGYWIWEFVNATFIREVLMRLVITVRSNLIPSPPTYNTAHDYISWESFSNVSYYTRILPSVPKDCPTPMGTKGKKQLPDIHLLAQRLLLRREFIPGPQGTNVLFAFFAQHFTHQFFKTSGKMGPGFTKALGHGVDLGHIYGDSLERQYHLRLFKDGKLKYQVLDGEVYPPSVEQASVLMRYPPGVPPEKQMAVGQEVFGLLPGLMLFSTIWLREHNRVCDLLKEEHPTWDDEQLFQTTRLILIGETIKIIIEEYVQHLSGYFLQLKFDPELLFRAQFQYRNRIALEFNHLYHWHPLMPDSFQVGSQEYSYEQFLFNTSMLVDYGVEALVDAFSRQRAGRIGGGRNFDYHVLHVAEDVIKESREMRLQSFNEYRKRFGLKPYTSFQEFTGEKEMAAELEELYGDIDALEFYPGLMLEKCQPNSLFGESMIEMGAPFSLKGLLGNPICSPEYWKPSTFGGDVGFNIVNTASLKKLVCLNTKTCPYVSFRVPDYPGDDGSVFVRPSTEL
Briefly: Inhibition of COX-mediated PGD2/PGE2 production in arachidonic acid-stimulated RBL1 cells preincubated for 2 hrs followed by A23187 induction for 15 mins by LC/MS/MS analysis. In short, it runs like this:
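RBL-1 cells in RPMI/10% FBS, 9 × 10⁵ cells/well, held 2 h, then exposed to compound for 2 h at multiple concentrations in triplicate. Stimulation was 12 μM A23187 for 15 min. Eicosanoids were extracted with MeOH/0.01% BHT, and PGD₂ plus PGE₂ measured by UPLC-MS/MS (negative ion, 351 > 315).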

The nature of series [3]: Ratio of drug level in brain to plasma in mouse at 5 mg/kg, ip administered as single dose. The class given is ADME, organism-based. To be noted: read-out: BPR. A digest of the protocol:
as §1

Series [4] in a line: Drug uptake in mouse brain at 5 mg/kg, ip administered as single dose after 1 hr by LC-MS/MS method. Format: ADME, organism-based. To be noted: read-out: Drug uptake. A digest of the protocol: as §1
For series [5], the species on record is Rattus norvegicus. Briefly: Inhibition of 5-LOX-mediated LTB4 production in arachidonic acid-stimulated RBL1 cells at 10 uM preincubated for 2 hrs followed by A23187 induction for 15 mins by LC/MS/MS analysis relative to control. In short, it runs like this:
(§2)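 RBL-1 cells grown in RPMI/10% FBS, plated 9 × 10⁵ cells/well, held 2 h at 37 °C, then given compound for 2 h (screen at 10 μM, then concentration–response in triplicate). Stimulation was 12 μM A23187 for 15 min. Supernatants were extracted with MeOH/0.01% BHT and LTB₄ quantified by UPLC-MS/MS in negative ion mode.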

The nature of series [6]: Inhibition of 5-LOX-mediated LTB4 production in arachidonic acid-stimulated RBL1 cells preincubated for 2 hrs followed by A23187 induction for 15 mins by LC/MS/MS analysis. To be noted: Rattus norvegicus, RBL-1. In short, it runs like this: as §2
Series [7] in a line: Ratio of drug level in brain to plasma in mouse at 2 mg/kg, ip administered as cassette dosing. The class given is ADME, organism-based. To be noted: read-out: BPR. A digest of the protocol:
(§3)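 Groups of three 2–5-month-old CD-1 or B6SJL mice, sexes kept separate, were cassette-dosed i.p. in DMSO at 2 mg/kg with two or three compounds given together. Plasma and brain homogenate levels were measured at a single time point and scaled proportionally up to 5 mg/kg. The brain/plasma ratio was derived from these, reported as mean ± SD.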

A short description of series [8]: Drug uptake in mouse brain at 2 mg/kg, ip administered as cassette dosing after 1 hr by LC-MS/MS method. The note with it: read-out: Drug uptake. Format: ADME, organism-based. In short, it runs like this: as §3
Series [9] can be described thus: Plasma concentration in mouse at 2 mg/kg, ip administered as cassette dosing after 1 hr by LC-MS/MS method. Format: ADME, organism-based. A digest of the protocol: as §3
For series [10], the species on record is Rattus norvegicus. The note with it: at 10 nM.
Series [11] addresses Cyclooxygenase (Rattus norvegicus) (UniProt P35355+Q63921). The note with it: at 10 nM.
Series [12] can be described thus: Change in total alpha-tubulin levels in human QBI293 cells at 10 uM after 4 hrs by ELISA relative to control. The note with it: qbi293, 4 h. The class given is cell-based. In short, it runs like this:
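QBI-293 cells grown in DMEM/10% FBS at 37 °C, 5% CO2, plated 6 × 10⁵ cells/well, left overnight, then given vehicle or compound (1 and 10 μM) for 4 h. Cells were lysed in RIPA with protease inhibitors, 1 mM PMSF and 1 μM TSA, then spun at 100000g for 30 min. Total α-tubulin was measured by ELISA, normalized by BCA protein, expressed as fold change vs DMSO, triplicate, two-tailed unpaired t test.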

For orientation: IC50 means the point on the concentration scale where inhibition reaches its midpoint. Low values mean greater potency in that assay, high ones weaker potency in that assay. As a reminder, the inhibition is the percentage by which the read-out fell short of the control. A high value points to strong suppression. In the case of `Fc1cc(-n2cnc(Cl)c2-c2c(F)ccc(F)c2F)ccc1Cl`, the Activity entry in [1] is “Non-Toxic”. In addition, the concentration at 1 h in series [2] came out at 240 nM; in series [4] it was 700 nM. The IC50 on Cyclooxygenase was 4.6 µM; in [6] it was 6 µM. Further, the Kp in [3] came out at 3. The molecule also showed an inhibition in the series filed under Rattus norvegicus [5] of 66%.

Turning to `COc1ccc(-n2c(-c3c(F)cc(F)cc3F)cnc2Cl)cc1`, in series [1], the Activity entry is on record as “Non-Toxic”. In addition, the IC50 against Cyclooxygenase worked out at 9.8 µM; in series [6], 20.8 µM. In addition, the Kp in [7] was 0.9. Moreover, the concentration at 1 h in series [8] and in series [9] was 210 nM each time. In the series listed under Rattus norvegicus [5], this molecule showed an inhibition of 75%.

As for `Fc1cccc(F)c1-c1c(Cl)ncn1-c1ccc(Cl)cc1`, in series [1], the Activity entry is reported as “Non-Toxic”. Further, the IC50 was determined as 2.4 µM against Cyclooxygenase and 13.8 µM in [6]. Further, in series [7], the Kp turned out to be 1.9. Moreover, the concentration at 1 h amounted to 700 nM in series [8] and 400 nM in series [9]. For the same molecule, the inhibition in the series filed under Rattus norvegicus [5] was 76%.

For `CC(C)c1ccc2c(c1)c(SC(C)(C)C)c(CC(C)(C)C(=O)O)n2Cc1ccc(Cl)cc1`, the inhibition in the series listed under Rattus norvegicus [10] was 70%; in series [11], below 10%.

Consider `Fc1cccc(F)c1-c1cnc(Cl)n1-c1ccc(Cl)cc1`, for which, in series [1], the Activity entry is reported as “Non-Toxic”. The concentration at 1 h in series [2] was found to be 480 nM; in [4], 900 nM. Moreover, the IC50 on Cyclooxygenase was determined as 15 µM; in series [6], 10.7 µM. The Kp in series [3] is 1.9. This molecule also showed an inhibition in the series filed under Rattus norvegicus [5] of 92%.

On to `Fc1ccc(Br)c(F)c1-c1c(Cl)ncn1-c1ccc(Cl)cc1`, for which the Activity result in series [1] is reported as “Non-Toxic”. Besides, the concentration at 1 h was 260 nM in [2] and 240 nM in series [4]. In addition, the IC50 was determined as 6.5 µM against Cyclooxygenase and 7.8 µM in series [6]. In addition, in [3], the Kp stood at 0.9. This molecule gave an inhibition in the series filed under Rattus norvegicus [5] of 78%.

With `Fc1ccc(F)c(-c2cnc(Cl)n2-c2ccc(Cl)cc2)c1`, the Activity entry in series [1] is “Non-Toxic”. In addition, the figures for the IC50 (against Cyclooxygenase; in series [6]) were 2.2 µM and 2.5 µM, respectively. Moreover, the Kp in series [7] came out at 3.3. The concentration at 1 h in series [8] is 200 nM; in [9], 60 nM. This molecule also returned an inhibition in the series listed under Rattus norvegicus [5] of 96%.

For the molecule `Clc1ccc(-n2cnc(Cl)c2-c2ccccc2)cc1`, the Activity result in [1] was “Non-Toxic”. For the same molecule, the IC50 on Cyclooxygenase is 1 µM; in [6] it was 12.5 µM. Further, in series [7], the Kp was 2.4. The concentration at 1 h in series [8] was 200 nM; in series [9], 80 nM. In addition, the inhibition in the series filed under Rattus norvegicus [5] was 71%.

On to `Fc1ccc(F)c(-c2c(Cl)ncn2-c2ccc(Cl)cc2)c1F`, for which the Activity result in series [1] was “Non-Toxic”. Also, the concentration at 1 h was 300 nM in series [2] and 700 nM in series [4]. Further, the IC50 on Cyclooxygenase is 2.9 µM; in series [6], 2.4 µM. Further, the Kp in [3] came out at 2.8. This molecule registered an inhibition in the series listed under Rattus norvegicus [5] of 69%.

For `Cc1cc(F)c(-c2c(Cl)ncn2-c2ccc(Cl)cc2)c(F)c1`, the Activity result in series [1] was “Non-Toxic”. Also, the IC50 amounted to 1.8 µM against Cyclooxygenase and 11.7 µM in series [6]. For the same molecule, the Kp in series [7] was 2.5. Also, the concentration at 1 h in [8] stood at 300 nM; in series [9] it was 110 nM. In addition, the inhibition in the series filed under Rattus norvegicus [5] is 75%.

Consider `Cc1ncn(-c2ccc(Cl)cc2)c1-c1c(F)ccc(F)c1F`, for which the results for the IC50 (against Cyclooxygenase; in series [6]) were 4.7 µM and 23.7 µM, respectively. Further, the Kp in [7] was determined as 1.9. Further, the “fold change (FC)” value in series [12] turned out to be 1.2. Further, the concentration at 1 h amounted to 400 nM in [8] and 200 nM in series [9]. Further, in the series listed under Rattus norvegicus [5], the inhibition came to 74%.

As to `Fc1ccc(Cl)c(F)c1-c1c(Cl)ncn1-c1ccc(Cl)cc1`, the Activity entry in series [1] is given as “Non-Toxic”. Further, the concentration at 1 h in series [2] was found to be 190 nM; in series [4] it was 400 nM. For the same molecule, the figures for the IC50 (on Cyclooxygenase; in series [6]) were 2.2 µM and 9.5 µM, respectively. Besides, the Kp in series [3] worked out at 2.1. Further, the inhibition in the series filed under Rattus norvegicus [5] came to 63%.

As to `Cc1ncn(-c2ccc(Cl)cc2)c1-c1c(F)ccc(Cl)c1F`, in [1], the Activity result is “Non-Toxic”. Moreover, the 50% inhibitory concentration (IC50) on Cyclooxygenase came out at 12.1 µM; in [6] it was 13.4 µM. In [7], the Kp was found to be 1.4. Besides, the concentration at 1 h was determined as 600 nM in series [8] and 500 nM in series [9]. Also, the inhibition in the series listed under Rattus norvegicus [5] is 71%.
